# In the library only some 0.98% were active in any assay of this set; here they are far more common.
# PGC1a acetyl inh: PGC1a acetylation modulation, inhibitor mode. U2OS PGC1a acetylation, AlphaScreen anti-acetyl-lysine; with virally co-expressed GCN5 acetyltransferase. inhibition, % at 15.6 µM. 0.17% of 350,000 active. AID 651687;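 active = every replicate shows inhibition of at least 40%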;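 also: 0% = neutral control wells and 100% = positive control wells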
# S100A4 inh HTS: blocks human S100A4 binding to myosin IIA peptide; S100A4/TAMRA-MyoIIA peptide fluorescence polarization; inhibition, % at 10.7 µM; AID 652163; 0.14% of 360,000 active; P26447;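 active = mean inhibition of at least 70% across replicates, with every replicate also reaching that level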
#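 Test system: S100A4 monomer protein. Medium: HEPES buffer with Ca2+, pH 7.2. Reagent: fluorescent myosin IIA peptide, 5 nM. Compound dosing: single-point compound testing. Timing: 5 min between mix addition and reading. Benchmarks: DMSO neutral and TFP positive wells.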
# ERAP1 HTS inh: ERAP1 (human) enzyme inhibition; Q9NZ08; recombinant ERAP1, Leu-AMC fluorescence, 60 min; inhibition, % at 10.7 µM; 0.15% of 340,000 active;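 active = mean replicate inhibition of at least 30%, or all replicates individually reaching that 30% level; inactive = mean below 30% and not every replicate reaching it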;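 also: 0% = neutral control wells and 100% = L-leucinethiol positive control wells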
# Rtt109 Vps75: blocks Candida albicans Rtt109/Vps75 acetyltransferase activity; AID 540336; inhibition, % at 34.9 µM; purified Rtt109/Vps75, ThioGlo CoA-SH fluorescence, 4 h; 0.16% of 330,000 active;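 active = inhibition of at least 50% in every replicate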
# Statin myotox sup: protects C2C12 myotubes from simvastatin toxicity | ATP luminescence, 48 h; scaled: DMSO 0, geranylgeraniol control 100 | rescue of ATP level, % at 7.49 µM | 0.78% of 330,000 active | AID 602340;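 active = mean ATP rescue above about 67%, or every replicate alone reaching that limit, limit read from the data, passing the limit was not always enough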;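 also: myotubes were challenged with 10 µM simvastatin during compound exposure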
# The depositor's hits bear a star; x = no result given.
SMILES,PGC1a acetyl inh,S100A4 inh HTS,ERAP1 HTS inh,Rtt109 Vps75,Statin myotox sup
CCC(=O)N[C@@H]1CC[C@H](CC(=O)NCC2CC2)O[C@H]1CO,1.0,3.2,0.8,x,x
O=C(NCCCN1CCc2ccccc2C1)Nc1ccc(Cl)cc1,-20.6,x,x,6.9,87.3*
COc1ccc(C#Cc2cnc3c(c2)C(=O)N([C@H](C)CO)C[C@H](C)[C@H](CN(C)Cc2cccc(C(F)(F)F)c2)O3)cc1OC,-30.4,4.6,-3.7,x,151.9*
COc1ccc(S(=O)(=O)Nc2ccc3c(c2)[C@@H]2C[C@H](CC(=O)O)O[C@H](CO)[C@@H]2O3)cc1,5.5,10.5,-0.7,x,0.6
CCCNC(=O)C(CC)NC(=O)c1ccc(C#N)cc1 (stereo not drawn),-3.9,-1.6,-1.0,2.7,19.0
Cc1cc2ccccc2n1CCNC(=O)Cc1cccc2ccccc12,x,73.2*,-2.0,5.0,16.8
COc1ccc(-c2ccc3c(c2)O[C@H](CN(C)Cc2cccnc2)[C@@H](C)CN([C@H](C)CO)S3(=O)=O)cc1,14.7,108.1*,-1.4,x,-33.1
C=C1C(=O)[C@]23C[C@H]1CCC2[C@@]1(C)C(C[C@@H]3O)[C@](C)(C(=O)OC)CC[C@@H]1O (stereo partly drawn),92.5*,0.3,2.5,x,29.2
O=C(Nc1ccccc1N1CCOCC1)C1(c2ccc(Cl)cc2)CCC1,40.7*,-4.9,-1.8,-0.7,x
O=C(C[C@@H]1C[C@H]2c3cc(NC(=O)c4cccnc4)ccc3O[C@H]2[C@@H](CO)O1)NCCN1CCCCC1,-16.8,5.7,1.2,x,0.8
Cn1cnnc1SCC(=O)NC1CCCCC1,10.5,1.9,-0.9,-2.4,3.4
CCC/C(=C1/c2ccccc2C(=O)N1c1ccccc1)c1ccc(O[C@@H]2CCCCO2)cc1,-16.8,0.4,19.1,0.0,-2.6
Cc1ccc(C(=O)OCC(=O)Nc2ccc3c(c2)OCO3)cc1S(=O)(=O)N1CCOCC1,5.1,x,x,4.1,107.6*
CCOc1cc(-c2noc(CCC(=O)NCCc3ccccc3)n2)ccc1OC,-21.7,0.5,5.7,2.0,18.2
CCN(C(=O)COC(=O)c1cnc(C)cn1)C1CCS(=O)(=O)C1 (stereo not drawn),8.7,-3.2,69.0*,11.6,-1.9
CCC(C)NC(=O)Cn1c(=O)n(CCCC(=O)NCc2ccccc2Cl)c(=O)c2ccccc21 (stereo not drawn),9.3,x,x,-1.3,133.7*
CN1CCN(c2nc3c(c(=O)n(C)c(=O)n3C)n2Cc2cccc3ccccc23)CC1,3.3,x,x,-0.7,115.6*
CCCNC(=O)[C@@H]1[C@@H](CO)[C@@H]2Cn3c(cccc3=O)[C@H]1N2Cc1cc(F)ccc1F,x,7.5,-1.1,x,-5.4
CCCn1c(SCC(=O)c2ccc(OC)c(OC)c2)nc2c1c(=O)n(C)c(=O)n2C,-1.9,x,x,-7.7,130.5*
COc1ccc(C(=O)NCC(=O)N2CCC(C)CC2)cc1OC,0.6,x,x,-8.2,90.2*
O=C(C[C@H]1CC[C@@H](NC(=O)Nc2ccccc2F)[C@H](CO)O1)NCc1ccc(F)cc1,3.2,-1.2,-1.5,x,x
O=C(C1CCCC1)N1[C@@H](CO)[C@@H](c2ccccc2)C12CN(CCC(F)(F)F)C2,-3.3,-5.8,-0.3,x,x
CCOC(=O)CS(=O)(=O)c1nc(-c2ccc(F)cc2)cc(C(F)(F)F)n1,26.5,x,x,-6.0,56.2
Cc1ccc(C)c(OCC(O)CN2CCC(C)CC2)c1C (stereo not drawn),-26.7,x,x,-13.2,110.5*
Cc1cc(C)c2sc(C)[n+](CCCS(=O)(=O)[O-])c2c1,3.4,-16.1,97.2*,90.1*,-2.7
SMILES,PGC1a acetyl inh,S100A4 inh HTS,ERAP1 HTS inh,Rtt109 Vps75,Statin myotox sup
COc1ccc(NC(=O)N[C@H]2CC[C@@H](CCn3cc(-c4ccc(OC)cc4)nn3)O[C@@H]2CO)cc1,-6.7,-1.6,-0.8,x,0.1
COCc1[nH]nc2c1C(c1ccsc1)C(C#N)=C(N)O2 (stereo not drawn),x,x,x,16.6,x
COc1cccc(-c2nnc(SCC(=O)N3CCCc4ccccc43)o2)c1,-3.4,x,x,2.1,98.5*
COc1cccc(NC(=O)N(C)C[C@H]2Oc3cc(C#CC4(O)CCCC4)ccc3S(=O)(=O)N([C@H](C)CO)C[C@H]2C)c1,0.1,95.4*,3.0,x,1.8
COc1ccccc1NC(=O)N1CC(=O)N2[C@H](CO)[C@H](c3ccc(C#Cc4ccccc4)cc3)[C@@H]2C1,-2.0,65.3,2.7,x,x
Cc1cc(C)cc(NC(=O)Cn2nnc(C(=O)NCc3ccccc3Cl)c2N)c1,3.1,-6.1,0.9,-0.2,-0.6
CC(C)NC(=O)N(C)C[C@@H]1Oc2c(NS(=O)(=O)c3cn(C)cn3)cccc2C(=O)N([C@H](C)CO)C[C@H]1C,0.5,48.8,-0.3,x,x
O=C(Cn1ncc2c3ccccc3n(Cc3cccc(Cl)c3)c2c1=O)NCC1CCCO1 (stereo not drawn),0.7,-4.3,-4.3,-1.6,100.0*
C=CCOc1cccc(C2C(C(=O)c3ccc(C)o3)=C(O)C(=O)N2Cc2ccncc2)c1 (stereo not drawn),-8.2,x,x,-3.5,110.2*
Cc1cccn2c(=O)c3cc(C#N)c(=N)n(CCCN4CCOCC4)c3nc12,0.5,x,x,-215.7,4.7
Cc1c(C(=O)Nc2ccc(S(=O)(=O)N(C)C3CCN(C)CC3)cc2)oc2c(Cl)cccc12,x,-3.8,4.9,66.2*,-11.2
CCOC(=O)CS(=O)(=O)c1nc(-c2ccccc2)cc(C(F)(F)F)n1,58.2*,x,x,-2.3,x
C[C@@H]1CN([C@H](C)CO)C(=O)c2cc(NC(=O)Cc3cn(C)c4ccccc34)ccc2O[C@@H]1CN(C)C(=O)Nc1ccccc1,107.6*,6.9,-1.2,x,33.7
COc1ccc(NC(=O)N(C)C[C@H]2OCCCC[C@H](C)Oc3ccc(NC(=O)c4ccccc4)cc3C(=O)N([C@H](C)CO)C[C@H]2C)cc1,1.7,-11.9,1.1,x,x
COc1ccc(S(=O)(=O)Nc2ccc3c(c2)C(=O)N([C@@H](C)CO)C[C@@H](C)[C@H](CN(C)C(=O)Nc2c(C)noc2C)OCCCC[C@H](C)O3)cc1,-6.3,-6.2,0.2,x,89.1*
O=C(C[C@@H]1CC[C@H]2[C@@H](COC[C@@H](O)CN2CC2CCCCC2)O1)NCc1ccc(F)cc1,-11.8,115.8*,-0.1,x,11.0
CCC(=O)N(C)C[C@@H]1Oc2cc(C#CC3CCCCC3)ccc2S(=O)(=O)N([C@@H](C)CO)C[C@@H]1C,-10.5,3.9,-2.4,x,-29.9
CCC(=O)N1[C@H](CO)[C@H](c2ccc(C3=CCCCC3)cc2)[C@H]1CNCC1CCC1,x,-18.0,-6.1,x,x
C/C=C/c1ccc([C@@H]2[C@H](CO)N3CCCCN(C(=O)Nc4cc(F)ccc4F)C[C@@H]23)cc1,-2.3,-5.2,-1.6,x,-69.2
O=C(CSc1nccn1-c1ncc(C(F)(F)F)cc1Cl)c1ccc(Cl)cc1,2.2,x,x,3.8,95.2*
O=C(C[C@@H]1C=C[C@@H](NS(=O)(=O)c2ccc(F)cc2)[C@H](CO)O1)NC1CCCCC1,-2.4,32.2,0.2,x,14.2
Nc1nc2ncc(CNc3ccc(C(=O)N[C@@H](CCC(=O)O)C(=O)O)cc3)nc2c(=O)[nH]1,0.7,3.6,4.2,-4.7,14.6
Cn1c(SCC(=O)NC2CCCCC2)nnc1-c1cccnc1,-20.1,-2.8,-1.9,54.5*,-4.1

# Screening results (PubChem)
